Assay [1] concerns M21. In words: Inhibition of nuclear translocation of thioredoxin 1 in human M21 cells at 50 uM after 18 hrs by immunocytochemistry. In kind it is functional, cell-based. Put shortly:
(§1)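 M21 cells seeded on fibronectin-coated coverslips, held 18 h at 37 °C, then treated with compounds (5–50 µM; reference agents 0.1–40 µM) or 0.1% DMSO. Fixed in 3.7% formaldehyde, permeabilized with 0.1% saponin, and blocked in 3% BSA. Stained 1 h at 37 °C with anti-thioredoxin-1 monoclonal (1/200), then with Alexa-488 anti-mouse IgG plus DAPI for nuclei.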

Another assay concerns HT-29. In words: Growth inhibition of human HT29 cells after 48 hrs by sulforhodamine B assay. In kind it is functional. The conditions noted are these: for GI50: HT-29, 48 h. Put shortly: (§2)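 NCI-style sulforhodamine B assay. HT-29 (5×10³), M21 or MCF-7 (3.5×10³) cells were grown 24 h, then given DMSO-solubilized drug at 100 to 0.7 µM final (DMSO <0.5%) for 48 h. Fixed in cold 10% TCA, stained with 0.1% SRB, read at 585 nm after subtracting a day-0 plate. Inhibition is relative to DMSO controls; GI50 from at least triplicate runs.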
For orientation: Sulforhodamine B stains cellular protein and so reports cell mass.

Assay [2] relates to M21. In words: Growth inhibition of human M21 cells after 48 hrs by sulforhodamine B assay. In kind it is functional. The conditions noted are these: for GI50: M21, 48 h. Put shortly:
as §2

A further assay relates to MCF7. In words: Growth inhibition of human MCF7 cells after 48 hrs by sulforhodamine B assay. In kind it is functional. The conditions noted are these: for GI50: MCF7, 48 h. Put shortly: as §2
Assay [3] concerns M21. In words: Inhibition of nuclear translocation of thioredoxin 1 in human M21 cells at 5 uM after 18 hrs by immunocytochemistry. In kind it is functional, cell-based. Put shortly:
as §1

Activity calls are given as the source filed them. No cut-off for these calls is given here.

As for `Cc1ccc(NC(=O)NCCCl)cc1`, the result in the assay with M21 [1] was Active.
For `CCNC(=O)Nc1ccc(C2CCCCC2)cc1`, the result in the assay on HT-29, in the assay with M21 [2] and with MCF7 was inactive.
Turning to `CCNC(=O)Nc1ccc2c(c1)CCC2`, the outcome in the assay on HT-29, with M21 [2] and in the assay on MCF7 was inactive.
On to `O=C(NCCCl)NC1c2ccccc2-c2ccccc21`, for which, in the assay on M21 [1], the outcome was Active.
As a reminder, the GI50 is the concentration giving 50% growth inhibition. Higher therefore signals less potent growth inhibition. `O=C(CCl)NC(=O)Nc1ccc(-c2ccccc2)cc1`: the GI50 came to 2.3 µM in the assay with HT-29, 1.4 µM in the assay with M21 [2] and 3.9 µM in the assay with MCF7. In addition, the result in the assay on M21 [3] was Active.
Turning to `O=C(CCl)NC(=O)Nc1cccc(Oc2ccccc2)c1`, the 50% growth inhibitory concentration (GI50) was 5.2 µM in the assay with HT-29, 5.3 µM with M21 [2] and 8.1 µM in the assay on MCF7. In addition, the outcome with M21 [3] was Active.
The like results for `O=C(CCl)NC(=O)Nc1ccc2ccccc2c1` were, in that order, 4.9 µM, 3.7 µM, 7.6 µM and “inactive”.
Turning to `CCNC(=O)Nc1cccc(OC2CCCCCC2)c1`, the result in the assay on HT-29, with M21 [2] and in the assay with MCF7 was inactive.
Consider `O=C(CCl)NC(=O)NC1c2ccccc2-c2ccccc21`, for which, in the assay with M21 [3], the result was inactive.
For the compound `Cc1ccc(NC2=NCCO2)cc1`, the result with M21 [1] was inactive.
With `O=C(NCCCl)Nc1cccc(Oc2ccccc2)c1`, the outcome in the assay on M21 [1] was inactive.
`O=C(NCCCl)NC1C2CC3CC(C2)CC1C3` (centres undefined): the figures for the GI50 in the assay on HT-29 and with MCF7 were 50.6 µM and 11.3 µM, respectively. Further, the outcome with M21 [2] and in the assay on M21 [1] was inactive.
Turning to `c1ccc2c(c1)-c1ccccc1C2NC1=NCCO1`, the result in the assay on M21 [1] was Active.
For the compound `c1ccc(COc2cccc(NC3=NCCO3)c2)cc1`, the GI50 was 0.8 µM in the assay with HT-29, 1.5 µM in the assay with M21 [2] and 2.6 µM in the assay on MCF7. In the assay on M21 [3], the outcome was inactive.
`O=C(CCl)NC(=O)NC1C2CC3CC(C2)CC1C3` (centres undefined): the GI50 is 5.1 µM in the assay on HT-29, 3.2 µM in the assay with M21 [2] and 6.2 µM in the assay on MCF7.
Turning to `O=C(CCl)NC(=O)Nc1ccc(OCc2ccccc2)cc1`, the GI50 was 2.6 µM in the assay with HT-29, 5.1 µM in the assay with M21 [2] and 4.6 µM in the assay on MCF7. Moreover, the outcome in the assay with M21 [3] was inactive.
As to `c1ccc2cc(NC3=NCCO3)ccc2c1`, the GI50 with HT-29 is 2 µM; with M21 [2], 3.5 µM; with MCF7 it was 4.5 µM. The result with M21 [1] and with M21 [3] was Active.
On to `Cc1ccc(NC(=O)NC(=O)CCl)cc1C`, for which, in the assay on M21 [3], the result was inactive.
In the case of `O=C(NCCCl)Nc1ccc(OCc2ccccc2)cc1`, the figures for the GI50 in the assay with HT-29 and in the assay with MCF7 were 37.5 µM and 79.7 µM, respectively. Moreover, the result in the assay on M21 [2] and with M21 [1] was inactive.
Take `Cc1ccc(NC(=O)NC(=O)CCl)cc1`: the result with M21 [3] was Active.
For `O=C(CCl)NC(=O)Nc1ccc(Oc2ccccc2)cc1`, the GI50 is 3.6 µM with HT-29, 4.2 µM in the assay on M21 [2] and 4.2 µM in the assay on MCF7. Also, in the assay with M21 [3], the outcome was inactive.
Regarding `CCNC(=O)Nc1ccc(OC2CCCCC2)cc1`, the outcome in the assay on HT-29, in the assay with M21 [2] and with MCF7 was inactive.
For `O=C(CCl)NC(=O)Nc1cccc(OCc2ccccc2)c1`, the GI50 was 6.5 µM with HT-29, 4.5 µM in the assay with M21 [2] and 6.2 µM with MCF7. Besides, the result in the assay on M21 [3] was inactive.
On to `C1COC(NC2C3CC4CC(C3)CC2C4)=N1` (centres undefined), for which the GI50 in the assay with HT-29 amounted to 53.4 µM; in the assay with M21 [2], 60.7 µM; in the assay on MCF7, 24.1 µM. For the same compound, the result with M21 [1] was Active.
On to `O=C(CCl)NC(=O)Nc1ccc2c(c1)CCC2`, for which, in the assay with M21 [3], the outcome was Active.

The values are drawn from ChEMBL document CHEMBL1155784, “Aromatic 2-chloroethyl urea derivatives and bioisosteres. Part 2: Cytocidal activity and effects on the nuclear translocation of thioredoxin-1, and the cell cycle progression” (2008).
